B1: tRNA (parent)
chain: GUUCCGUUGGCGUAAUGGUAACGCGUCUCCCUCCUAAGGAGAAGACUGCGGGUUCGAGUCCCGUACGGAACG

Variants at the floor of the assay were thinned out.

The series covers variants of B1. Description: yeast fitness relative to wild type (ratio to wild type); higher = fitter; tRNA-Arg(CCU), competitive growth, 37 C, YPD. A digest of the protocol: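 Variants of the tRNA-Arg(CCU) gene were chemically synthesised with a 3% per-site mutation rate across 69 sites and placed at the native genomic locus in Saccharomyces cerevisiae. Six parallel replicates of the pooled strains were competed in YPD at 37°C for 24 hours, and gene amplicons from the start and end populations were read by 100-nucleotide paired-end sequencing. Darwinian fitness relative to wild type was derived from changes in genotype frequencies. Genotypes required ≥ 100 starting reads, and estimates < 0.5 were set to 0.5.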
As to GUUCCGUUGACGUAAUGAUAACGCGUCUCCCUCCUGAGGAGAAGACUGCGGGAUCGAGUCCCGUACGGAGCG [G10A G18A A36G U53A A70G], the yeast fitness is at most 0.5.
In the case of GUUCCGUUGACGUAAUCGUAACGCGUCUCGCUGCUAAGGAGAAGACUGCGGGUUCGAGUCACGUACGGUGCG [G10A G17C C30G C33G C61A A69U A70G] it was at most 0.5; in that of GUUCCGUUGACAUAAUGGUAACGCGUCUCCCUCCUAAGGAGAAGACUGCGGGUUCGAGUCCCGUACGGAACG [G10A G12A], 0.805; in that of GUUCCGUUGACCUAAUGGUAUCGCGUCUCCCUCCUAAGGAGUAGACUGCGGGUUCGAGUCCCGUACGGAACG [G10A G12C A21U A42U], at most 0.5.
Regarding GUUCCGUUGACGUAAUAGUAACGCGUCUCCCUCCUAAGCAGAAGCCUGGGGGUUCGAGUCCCGUACGGAACG [G10A G17A G39C A45C C49G], the yeast fitness is at most 0.5.
For GUUCCGUUGACGUAAUGAUAACGCGUCUCCCUCCUAAGGAGAAGACUGCGGGUUCGAGUCCUGUACGGAACG [G10A G18A C62U], the yeast fitness was at most 0.5.
In the case of GUUCCGUUGACGUAAUGAUAACGCGUCUCCCUUCUACGGUGAAGACUGCGGGUUCGAGUCCCGUACGGAACG [G10A G18A C33U A37C A40U] it was at most 0.5; in that of GUUCCGUUGACGUAAUGGUAACCCGUCUCCCUCCUAAGGAGAAGACUGCGGGUUCGAGUCGCGUACGGAACG [G10A G23C C61G], at most 0.5.
In the case of GUUCCGUUGACGUAAUAGUAACGCGUCUCCCUCCUAUGGAGAAGACUGCGGGUUCGAGUCCCGUACGGAACG [G10A G17A A37U] it was at most 0.5; in that of GUUCCGUUGACCUAAUGGUAACGCGUCUCCUUCCUAAGGAGAAGACUGCGGGCUCGAGUCCCGUACGGACCG [G10A G12C C31U U53C A70C], at most 0.5; in that of GUUCCGUUGACGUAAUGAUAACGCGUCUCCCUCCUAAGGAGAAGAAUGCGGGUUCGAGUCCCGUACGGAACG [G10A G18A C46A], 0.539.
As for GUUCCGUUGACGUAAUGAUAACGCGUGUCCCUCCUAGAGAGAAGACUGCGGGUUCGAGUCUCGUACGGAACG [G10A G18A C27G A37G G38A C61U], the yeast fitness is at most 0.5.
Turning to GUUCCGUUGACAUAAUGGUAACGCGUCUGCCUCCUAAGGAGAAGACUGCGGGUUCGAGUCCCGUUCGGAACG [G10A G12A C29G A65U], the yeast fitness is at most 0.5.
In the case of GUUCCGUUGACGUAAUCGUAAUGCGUCUCGCUGCUAAGGAGAAGACUGCGGGUUCGAGUCACGUACGGUACG [G10A G17C C22U C30G C33G C61A A69U] it was at most 0.5; in that of GUUCCGUUGACGUAAUAGUAACGCGUCUCCCUCCGGAGGCGAAGACUGCGGGUUCGCGUCCAGUACGGAACG [G10A G17A U35G A36G A40C A57C C62A], at most 0.5; in that of GUUCCGUUGACGUAAUGCUAACGUGUCUCGCUCCUAAGGAGAAGACUGCGGGUUCGAGUCCUGUACGGAACG [G10A G18C C24U C30G C62U], at most 0.5.
Consider GUUCCGUUGACGUAAUGGUAACGCGUCUCCCUCCUAAGGAGAAGACUGCGGGUUCGAGUCCCGUAAGGAACG [G10A C66A], for which the yeast fitness turned out to be 0.545.
In the case of GUUCCGUUGACGUAAUGGUAACGCGUCUCCCUCCUAAGGAGAAGACUGCGGGUUCGAGUCCCGUAGGGAACG [G10A C66G] it was 0.592; in that of GUUCCGUUGACGUAAUGAUAACGCGUGUCCCUCCUAGAGAGAAGACUGCGGGUUCGUGUCCCGUACGGAACG [G10A G18A C27G A37G G38A A57U], at most 0.5.
In the case of GUUCCGUUGACGUAAUGGUAACCCGUCUUCCUCCUCAGGAGAAGACUGGGGGUUCGAGUCCCGUACGGAACG [G10A G23C C29U A36C C49G] it was 0.53.
In the case of GUUCCGUUGACGUAAUAGUAACGCGUCUCCCUCCUAAGGAGAAGACUGCGGGUUCGAGUCCCGUAGGGAACG [G10A G17A C66G] it was 0.623; in that of GUUCCGUUGACGUAAUAGUAACGCGUCUCCGUCCUAAGGAGAAGACUGCGGGUUCGAGUCCCGUACGGAACG [G10A G17A C31G], at most 0.5; in that of GUUCCGUUGACGUAAUGGUAACACGUCUCCCUCCUAAGGAGAAGGCUGCGGGUUCGAGUCCCGUACGGAACG [G10A G23A A45G], at most 0.5.
As for GUUCCGUUGACGUAAUGGUAACGCAUCUCCCUCCUAAGGCGAAGACUGCGGGUUGGAGUCACGUACGGAACG [G10A G25A A40C C55G C61A], the yeast fitness is at most 0.5.
In the case of GUUCCGUUGACGUAAUAGUAACGCGUCUCCCUCCUGAGGCGAAGACUGCGGGUUCGCGUCCAGUACGGAACG [G10A G17A A36G A40C A57C C62A] it was at most 0.5.
As to GUUCCGUUGACGUAAUGAUAACGCGUCUCCCUCCUGAGGAGAAGACUGCGGGUUCGAGUCCCGUACGGAACG [G10A G18A A36G], the yeast fitness is at most 0.5.
Regarding GUUCCGUUGACGUAAUGAUAACGCGUCUCCCUCCUAAGGAGAAGACUGCGGGUUCGAGUCCCGUACGGCACG [G10A G18A A69C], the yeast fitness is at most 0.5.
In the case of GUUCCGUUGACGUAAUGGUAACGCAUCUCCCUCCUAAGGAGAAGACUGCGGGUUCGAGUCCCGUACGGAACG [G10A G25A] it was 0.862; in that of GUUCCGUUGACGUAAUAGUAACGCGUCUCCCUCCUAAGGAGAAGACUGCGGGUUCGAGGCCUGUACGGAACG [G10A G17A U59G C62U], at most 0.5; in that of GUUCCGUUGACGUAAUGGUAACCCGUCUUCCUCCUCAGGAGAAGACUGCGGGUUCGUGUCCCAUACGGAACG [G10A G23C C29U A36C A57U G63A], at most 0.5.
In the case of GUUCCGUUGACGUAAUAGUAACGCGUCCCGCUCCUAAGGAGAAGCCUGUGGGUUCGAGUCCCGUACGGAACG [G10A G17A U28C C30G A45C C49U] it was at most 0.5.
In the case of GUUCCGUUGACGUAAUGGUAACCCGUCUUCCUCCUCAGGAGAAGACUGGGGGUUCGAGUCCCGUACGGAUCG [G10A G23C C29U A36C C49G A70U] it was 0.542.
In the case of GUUCCGUUGACGUAAUGAUAACGCGUGUCCCUCCUAGAGAGAAGACUGCGGGUUCGAGUCCCGUACGGAACG [G10A G18A C27G A37G G38A], the yeast fitness is at most 0.5.
In the case of GUUCCGUUGACGUAAUCGUAACGCGUCUCGCUGCUAAGGAGAAGACUACGGGUUCGAGUCACGUACGGUACG [G10A G17C C30G C33G G48A C61A A69U] it was at most 0.5.
In the case of GUUCCGUUGACGUAAUGGUAACACGUCUCCCUCCGAAGGAGAAGACUGCGGGUUCGAGUCCCGUACGGAACG [G10A G23A U35G] it was at most 0.5.
In the case of GUUCCGUUGACGUAAUGGUAACGCGUCUCCCUCCUAAGGAGAAGACUGCGGGUUCGAGUCCGGUACGGAACG [G10A C62G] it was 0.64; in that of GUUCCGUUGACGUAAUGGUAACGCGUCUCCCUCCUAAGGAGAAGACUGCGGGUUCGAGUCCUGUACGGAUCG [G10A C62U A70U], 0.531; in that of GUUCCGUUGACGUAAUCGUAACGCGUCCCGCUGCUAAGGAGAAGACUGCGGGUUCGAGUCACGUACGGUACG [G10A G17C U28C C30G C33G C61A A69U], at most 0.5.
